# Published values gathered from unrelated publications.
# Each line is one published result; the experiments were not run side by side.
# Cell line: HepG2
# Effect on: cell growth or viability
SMILES,assay,setting,quantity,value
COc1ccccc1/C=C1\SC(=S)N(CC(=O)Nc2ccccc2)C1=O,MTT,10 µM,inhibition,25.6%
CCOC(=O)c1ccc(-n2c(C)cc(/C=C/c3ccc(OCC)cc3)c(C#N)c2=O)cc1,MTT,"1.56 µM, 24 h",viability,100%
O=C(CN1C(=O)/C(=C/c2ccc(O)cc2)SC1=S)Nc1ccccc1,MTT,10 µM,inhibition,31.6%
COc1ccc(NCC(=O)Nc2c(C#N)sc(Nc3ccccc3)c2C(=O)Nc2ccc(OC)cc2)cc1,SRB,"1 µM, 48 h",viability,71.6%
Cc1ccc2nc(-c3ccc(Cl)cc3)[nH]c2c1,MTT,48 h,IC50,28.9 µM
CCn1cc(-c2nnc(-c3cccnc3)o2)c(=O)c2cc(F)c(N3CCC(C)CC3)cc21,ATP luminescence,48 h,EC50,> 40 µM
COc1ccc(NC(=O)c2c(Nc3ccccc3)sc(C#N)c2NC(=O)CNc2ccccc2[N+](=O)[O-])cc1,SRB,"10 µM, 48 h",viability,84.6%
CCn1cc(-c2nc(C)no2)c(=O)c2cc(F)c(N3CCOCC3)cc21,ATP luminescence,48 h,EC50,> 40 µM
CCOC(=O)c1ccc(-n2c(C)cc(C)c(C#N)c2=O)cc1,MTT,"3.125 µM, 24 h",viability,100%
COc1ccc(NC(=O)c2c(Nc3ccccc3)sc(C(=O)NN=Cc3ccc(Cl)cc3)c2NC(C)=O)cc1,SRB,"100 µM, 48 h",viability,52.6%
CC(=O)Nc1cccc(-n2c(=O)n(C3CC3)c(=O)c3c(Nc4ccc(I)cc4F)n(C)c(=O)c(C)c32)c1,resazurin,"780 pM, 72 h",viability,99.5%
COc1ccc(NC(=O)c2c(Nc3ccccc3)sc(C#N)c2NC(=O)CNc2ccc(O)cc2)cc1,SRB,"100 µM, 48 h",viability,53.9%
Clc1ccccc1-c1nc2ccccc2[nH]1,MTT,48 h,IC50,31.5 µM
CCOC(=O)c1ccc(NC(=O)C2=C3C(=Nc4ccccc43)NC2=O)cc1,MTT,"12.5 µM, 24 h",viability,68.1%
O=C(N/N=C/c1cccn1CCCN1CCCC1)Nc1cc2c(Nc3ccc(F)c(Cl)c3)ncnc2cc1O[C@H]1CCOC1,MTT,72 h,IC50,0.67 µM
Cc1cc(=O)oc2ccc(-c3cc(-c4ccc(Br)cc4)nc(N)n3)c(O)c12,MTT,"32 µg/mL, 72 h",inhibition,8%
COc1ccc(NC(=O)c2c(Nc3ccccc3)sc(C(=O)NN=Cc3cc(OC)c(OC)c(OC)c3)c2NC(C)=O)cc1,SRB,"100 µM, 48 h",viability,33.9%
O=[N+]([O-])c1ccc(-c2nc3ccccc3[nH]2)cc1,MTT,48 h,IC50,21 µM
CCOC(=O)c1ccc(-n2c(-c3ccc(C)cc3)cc(-c3ccc(O)cc3)c(C#N)c2=O)cc1,MTT,"1.56 µM, 24 h",viability,100%
CC(=O)O[C@H]1C(=O)[C@@]2(C)[C@H]([C@H](OC(=O)c3ccccc3)[C@]3(O)C[C@H](OC(=O)[C@H](O)[C@@H](NC(=O)c4ccccc4)c4ccccc4)C(C)=C1C3(C)C)[C@]1(OC(C)=O)CO[C@@H]1C[C@@H]2O,MTT,,IC50,4.75 µM
COc1ccc(NC(=O)c2c(Nc3ccccc3)sc(C#N)c2NC(=O)CNc2ccc(OC)c(OC)c2)cc1,SRB,"0.1 µM, 48 h",viability,88.3%
Cc1ccc(/C=N/NC(=O)c2ccc(Nc3cc(C)nc4c(O)cccc34)cc2)cc1,MTT,20 µM,inhibition,41.3%
COc1ccc(NC(=O)c2c(Nc3ccccc3)sc(C(=O)NN=Cc3ccc(Br)cc3)c2NC(C)=O)cc1,SRB,"0.1 µM, 48 h",viability,90.3%
COc1ccc(-c2cc(-c3ccc4oc(=O)cc(C)c4c3O)nc(N)n2)cc1,MTT,"32 µg/mL, 72 h",inhibition,15%
